In ChEMBL document CHEMBL1146238, “Prenylated xanthones from the root bark of Cudrania tricuspidata” (J Nat Prod, 2007):

The compounds below were run against T1, Amine oxidase [flavin-containing] A (Mus musculus, UniProt Q64133) (assay: Inhibition at monoamine oxidase in mouse brain).
T1 sequence (Q64133 whole entry): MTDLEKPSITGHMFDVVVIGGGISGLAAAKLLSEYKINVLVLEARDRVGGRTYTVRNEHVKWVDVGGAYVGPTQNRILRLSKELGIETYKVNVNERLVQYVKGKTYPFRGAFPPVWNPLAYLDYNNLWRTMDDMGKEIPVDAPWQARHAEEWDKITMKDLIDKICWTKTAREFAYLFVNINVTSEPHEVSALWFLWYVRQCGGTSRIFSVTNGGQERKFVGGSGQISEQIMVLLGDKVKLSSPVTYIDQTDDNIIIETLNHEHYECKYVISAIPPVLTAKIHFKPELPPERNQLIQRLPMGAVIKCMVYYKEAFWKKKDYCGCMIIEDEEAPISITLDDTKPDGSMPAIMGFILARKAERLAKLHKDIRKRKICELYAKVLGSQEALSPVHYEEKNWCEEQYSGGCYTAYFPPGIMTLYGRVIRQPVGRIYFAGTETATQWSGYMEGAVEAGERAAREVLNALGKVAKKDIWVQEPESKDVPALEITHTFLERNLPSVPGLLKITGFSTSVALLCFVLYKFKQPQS
Assay type: tissue-based
Summary of the method: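 Enzyme source: mouse brain mitochondrial fraction. Substrate kynuramine, with MAO converting it to 4-hydroxyquinoline. That product is read fluorometrically at excitation 315 nm and emission 380 nm. Compounds go in as DMSO solutions, with DMSO kept below 3%. Iproniazid serves as the positive control. Result reported as IC50.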

| Structure (SMILES) | IC50 [µM] |
| --- | --- |
| C=CC(C)(C)c1c(O)cc(O)c2c(=O)c3c(CC=C(C)C)c(OC)c(O)cc3oc12 [CUDRAXANTHONE C] | > 150 |
| CC(C)=CC1Oc2cc(O)ccc2-c2oc3cc4c(c(O)c3c(=O)c21)C=CC(C)(C)O4 (stereo unspecified) [CUDRAFLAVONE A] | > 150 |
| C=CC(C)(C)c1c(O)cc2oc3c(CC=C(C)C)c(O)c(O)cc3c(=O)c2c1O [CUDRAXANTHONE L] | > 150 |
| COc1c(CC=C(C)C)c(O)c2c(=O)c3cc(O)c(O)cc3oc2c1CC=C(C)C [CUDRATRICUSXANTHONE K] | > 150 |
| C=CC(C)(C)c1c(O)cc(O)c2c(=O)c3cc(O)c(O)cc3oc12 [CUDRATRICUSXANTHONE L] | > 150 |
| C=CC(C)(C)c1c(O)cc(O)c2c(=O)c3c(CCC(C)(C)O)c(O)c(O)cc3oc12 [CUDRATRICUSXANTHONE M] | > 150 |
| CC(C)=CCc1c(-c2ccc(O)cc2O)oc2cc3c(c(O)c2c1=O)C=CC(C)(C)O3 [CUDRAFLAVONE B] | 80 |
| CC(C)=CCc1c(O)c(O)cc2oc3c4c(cc(O)c3c(=O)c12)OC(C)C4(C)C (stereo unspecified) [CUDRATRICUSXANTHONE J] | > 150 |
| C=CC(C)(C)c1c(O)cc(O)c2c(=O)c3c(CC=C(C)C)c(O)c(O)cc3oc12 [CUDRATRICUSXANTHONE A] | 88.3 |
| C=CC(C)(C)c1c(O)cc2oc3c4c(c(O)cc3c(=O)c2c1O)OC(C)(C)C=C4 [ISOCUDRAXANTHONE K] | > 150 |
| CC(C)=CCc1c(O)cc2c(c1O)C(=O)C[C@@H](c1cc3c(cc1O)OC(C)(C)C=C3)O2 [CUDRAFLAVANONE A] | 89.7 |
